Most compounds without a hit are left out; they make up all but 1.4% or so of the library.
Rce1 inhib: yeast Rce1p protease inhibitors, primary screen, biochemical, fluorescence, cell-free homogeneous; 0.27% of 290,000 active; CAAX prenyl protease 2 (Saccharomyces cerevisiae (strain ATCC 204508 / S288c)), Q03530; calls only; yeast membranes, quenched prenylated peptide cleavage fluorescence;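 active = fall in fluorescence gain of 50% or more versus controls, with final raw signal at or below 3038400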;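 also: plate controls were neutral control wells for no effect and wells lacking membranes for full effect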
FXIa inh: human FXIa protease inhibitors, primary screen, biochemical, 1536-well. inhibition, % at 5 µM. 0.14% of 220,000 active. Coagulation factor XI (Homo sapiens), P03951. purified FXIa, Boc-Glu-Ala-Arg-AMC fluorogenic substrate. AID 798, 2007;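 active = inhibition of at least 40%; inactive = inhibition below 40%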;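 also: fluorescence of freed AMC excited at 355 nm; 0% = enzyme without compound and 100% = no enzyme blank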
Target sequence (P03951 19-387 limits assumed): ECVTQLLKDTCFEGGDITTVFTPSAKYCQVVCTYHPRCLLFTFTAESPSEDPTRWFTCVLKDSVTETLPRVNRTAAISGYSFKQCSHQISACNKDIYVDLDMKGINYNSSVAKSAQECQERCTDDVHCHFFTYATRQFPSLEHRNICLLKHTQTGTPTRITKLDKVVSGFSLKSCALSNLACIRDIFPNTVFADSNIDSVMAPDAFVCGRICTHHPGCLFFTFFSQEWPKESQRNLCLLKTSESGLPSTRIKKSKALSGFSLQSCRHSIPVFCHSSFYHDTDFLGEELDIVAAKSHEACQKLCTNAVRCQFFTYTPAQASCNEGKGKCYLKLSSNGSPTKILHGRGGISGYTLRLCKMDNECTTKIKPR
Target sequence (P03951 388-625 limits assumed): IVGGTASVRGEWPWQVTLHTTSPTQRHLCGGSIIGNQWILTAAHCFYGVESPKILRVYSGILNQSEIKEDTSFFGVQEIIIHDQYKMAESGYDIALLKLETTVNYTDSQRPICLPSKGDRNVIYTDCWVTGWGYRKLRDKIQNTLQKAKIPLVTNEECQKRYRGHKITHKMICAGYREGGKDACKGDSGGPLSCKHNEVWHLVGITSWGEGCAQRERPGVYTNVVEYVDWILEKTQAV
Thrombin inh: human alpha-thrombin inhibitors, primary screen, counter-screen for coagulation protease inhibitor project, biochemical, 1536-well, fluorogenic AMC substrate; AID 1046, 2008; inhibition, % at 5 µM; 0.26% of 220,000 active; Prothrombin (Homo sapiens), P00734; Boc-VPR-AMC fluorogenic substrate cleavage;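 active = inhibition at or above 40%; inactive = inhibition below 40%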;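 also: 0% = enzyme with no compound and 100% = wells without enzyme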
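Material: human alpha-thrombin protein. Incubation: reaction at ambient temperature. Technique: fluorescence of released AMC, ex 355 nm, em 460 nm. Control set: no-compound enzyme wells and no-enzyme blanks. Also added: Boc-VPR-AMC substrate, 15 µM final. Buffer or medium: pH 7.5 Tris (50 mM) with NaCl 150 mM, Tween 20 0.05%.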
Fh CTSL1 inh: Fasciola hepatica cathepsin L1 inhibitors, primary screen, counter-screen for PFM18AAP inhibitor project, biochemical, QFRET, fluorogenic peptide substrate; AID 1906, 2009; 0.49% of 300,000 active; recombinant F. hepatica cathepsin L1, Z-Leu-Arg-MCA fluorescence; inhibition, % at 5.96 µM;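 active = inhibition above the mean of all tested compounds plus 3 SD, set per screening campaign, cut at about 17% in these data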;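 also: 0% = plate median of test compound wells and 100% = 1 µM Z-Phe-Ala-diazomethylketone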
FXIIa inh 1536: human FXIIa protease inhibitors, primary screen, biochemical, 1536-well. purified FXIIa, Boc-QGR-AMC fluorogenic substrate, 2 h. inhibition, % at 5 µM. 0.3% of 220,000 active; in the data active = inhibition above about 40%;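 also: 0% = enzyme with no compound and 100% = blank without enzyme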
KLK5 inh: human KLK5 protease inhibitors, primary screen, biochemical, 1536-well. Kallikrein-5 (Homo sapiens), Q9Y337. recombinant hK5, fluorogenic AMC substrate cleavage. inhibition, % at 5 µM. 0.59% of 210,000 active. AID 873, 2007;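 active = inhibition of 40% or more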;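 also: 0% = enzyme controls without compound and 100% = no-enzyme blanks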
The depositor's hits bear a star; i = inactive; . = no result given; + = active, no number.

SMILES	Rce1 inhib	FXIa inh	Thrombin inh	Fh CTSL1 inh	FXIIa inh 1536	KLK5 inh
COc1ccc(CNC(=O)CNS(=O)(=O)c2ccc(Cl)cc2)cc1	i	2.3	-3.3	2.2	5.8	-19.4
CC(C)N1CCN(S(=O)(=O)c2ccc3ccccc3c2)CC1	+	.	.	-5.2	.	.
CCCN1CCc2c(sc(NC(=O)CCS(=O)(=O)c3ccccc3)c2C(=O)OC)C1	i	.	.	27.1*	.	.
COc1cc2c(cc1OC)C(C)N(C(=O)c1ccc(Br)o1)CC2 (stereo unspecified)	i	3.5	-8.2	-0.9	6.1	2.1
COc1cccc(CC2(CO)CCCN(Cc3ccc(CN4CCCCC4)s3)C2)c1 (stereo unspecified)	.	9.0	-4.2	1.6	10.9	.
CCn1cc(C(=O)O)c(=O)c2cc(F)c(N3CCN(C(=S)NC(=O)c4ccc(F)c(F)c4)CC3)cc21	i	-8.0	-12.9	1.3	4.5	-4.0
CC(C)NC(=S)N/N=C/c1ccc(N2CCOCC2)cc1	i	5.9	-11.2	-0.2	6.4	-9.6
CCCCCc1cc(=O)oc2c(C(CCN(CC)CC)c3ccc(N(C)C)cc3)c(OC)cc(OC)c12 (stereo unspecified)	i	2.1	1.7	1.5	8.6	2.7
COc1ccc(-n2nc(C(=O)NCC(=O)N3CCN(Cc4ccccc4)CC3)c3ccccc3c2=O)cc1	+	.	.	0.8	.	.
CCCCc1cc(=O)oc2cc(OCC(=O)N3CCC(C(N)=O)CC3)ccc12	i	.	.	1.5	.	.
CC(=O)Nc1nnc(SCc2ccc(F)cc2)s1	i	0.9	12.2	2.3	11.1	55.5*
CC(=O)n1nc(-c2ccccc2)nc1NCc1cccs1	i	-4.5	97.0*	-2.8	2.6	-2.6
O=C(Nc1ccccc1C(=O)N1CCCCCC1)c1ccc(Cl)cc1	i	1.6	-4.6	-0.5	7.8	3.4
COc1cc(CN2CCC(C(=O)NCC(C)(C)CN(C)C)CC2)ccc1OCc1ccccc1	i	.	.	0.7	.	.
Cc1ccc2c(c1)C(=O)N(CCCCO)C2=O	i	11.2	-1.9	0.3	3.6	-2.2
CCNC(=S)NNC(=O)CCn1cc(C)cn1	+	7.0	-1.3	1.3	10.8	-11.1
COc1cccc(/C=N/NC(=O)c2nnn(-c3nonc3N)c2C(C)C)c1OCc1ccc(F)cc1	+	.	.	4.4	.	.
O=C(NNc1ccccc1C(F)(F)F)c1sccc1Br	i	-1.6	1.9	0.8	1.8	-2.5
COc1ccccc1NC(=O)CC(c1ccc(F)cc1)c1ccco1 (stereo unspecified)	i	4.2	-4.5	21.4*	7.5	-5.5
CCc1ccc(N2C(=O)C(Cl)=C(N3CCOCC3)C2=O)cc1	i	3.3	-5.1	32.3*	5.3	-7.6
COc1cc(/C=C2/C(=O)NN(c3cccc(C)c3)C2=O)cc([N+](=O)[O-])c1O	i	-3.1	-2.5	8.3	5.3	-6.4
O=C(CC1CCCCC1)Nc1ncn[nH]1	i	5.2	0.2	-1.3	6.5	3.2
CC1=C(C(=O)OCC2CCCO2)C(c2ccc(Cl)c(Cl)c2)NC(=O)N1 (stereo unspecified)	i	-2.4	-7.1	1.0	3.5	-5.1
CCOC(=O)N1CCN(C(=O)Nc2ccc(NC(=O)N3CCN(C(=O)OCC)CC3)cc2)CC1	i	-2.1	-14.0	1.4	7.1	2.1
CCOc1ccccc1NC(=O)c1ccc2c(c1)C(=O)N(CC1CCCO1)C2=O (stereo unspecified)	i	.	.	17.5*	.	.
SMILES	Rce1 inhib	FXIa inh	Thrombin inh	Fh CTSL1 inh	FXIIa inh 1536	KLK5 inh
Cc1c(Cc2ccccc2)c(=O)oc2c(C)c(OCC(=O)N3CCC(C(=O)O)CC3)ccc12	+	.	.	3.3	.	.
COc1ccccc1/C=C/C=N/n1c(C)nnc1C	i	10.2	-2.7	1.0	9.0	3.5
O=C1C=C(Nc2ccccc2O)c2ccccc2C1=O	i	-1.9	-3.4	22.4*	4.5	1.2
CC(C(=O)N1CCN(Cc2ccc3c(c2)OCO3)CC1)c1ccc([N+](=O)[O-])cc1 (stereo unspecified)	i	-0.5	-4.1	18.0*	7.6	2.9
N=c1oc2cc(O)ccc2cc1C(=O)Nc1nc2ccccc2s1	+	-17.7	-34.9	-2.0	-36.6	-76.9
CCN(CC)C(=S)Nc1ccc(OC)cc1	i	0.2	-5.5	-4.2	7.1	-30.2
COc1ccc(CN2CCN(C(c3ccc(F)cc3)c3ccc(F)cc3)CC2)c(OC)c1OC	+	.	.	3.0	.	.
Cc1c(NC(=O)c2ccc3c(c2)C(=O)N(CC2CCCO2)C3=O)cccc1C(=O)O (stereo unspecified)	i	0.8	15.9	-1.0	12.2	0.5
Cc1ccc(S(=O)(=O)N(C)C)cc1NC(=O)COC(=O)c1ccc2c(c1)OCCO2	i	4.3	-1.6	-0.4	11.8	.
CC(=O)N(C(C)=O)C1=C(C#N)C2(CCCCC2)Cc2ccccc21	i	-0.6	0.4	-1.9	12.1	-23.8
CCc1cccc(CC)c1NC(=S)/C(=C(\[O-])c1ccc(Cl)s1)[n+]1ccccc1	i	-1.2	-0.6	34.2*	9.9	2.9
CN1CCN(c2ccccc2NC(=O)c2ccc(F)cc2)CC1	i	-5.5	-4.8	-1.2	0.0	-5.1
Cc1ccnc(SCc2cn3c(C)cc(C)nc3n2)n1	+	0.9	-0.9	-0.7	5.4	-9.4
O=C(CN1C(=O)c2ccccc2C1=O)N1CCN(c2ccccc2)CC1	i	1.1	1.5	0.9	-3.0	-2.1
O=C(c1ccccc1)C1CN(c2ccccc2)CC1c1ccc(Cl)cc1 (stereo unspecified)	i	6.1	13.7	4.6	53.7*	62.0*
O=C1C=C(NCc2ccccc2)c2ccccc2C1=O	i	2.0	-2.7	.	11.4	7.1
Cc1nonc1OCCNCCNc1ccccc1[N+](=O)[O-]	i	1.3	6.5	-4.3	11.0	-5.2
O=C(O)CCn1cc(/C=C2\NC(=S)N(c3ccccc3)C2=O)c(-c2ccc(Br)cc2)n1	i	-1.8	-5.9	18.7*	4.2	1.2
O=C(Nc1cccc(N=Cc2cc(Cl)cc(Br)c2O)c1)c1ccco1	i	-2.6	-6.5	18.2*	6.2	-25.7
CC(C)c1c(C(=O)N/N=C/c2cccc3ccccc23)nnn1-c1nonc1N	+	.	.	-0.6	.	.
COc1cccc(-c2nc(NCc3ccccc3)c3ccccc3n2)c1O	i	.	.	20.7*	.	.
COc1ccc(/C(C)=N/NC(=O)CNC(=O)C(c2ccccc2)c2ccccc2)c(OC)c1	i	.	.	-2.4	.	.

Bioassay records deposited in PubChem BioAssay by several laboratories.
